4 compounds from ChEMBL document CHEMBL1135543, “Alpha(1)-adrenoceptor antagonists. 4. Pharmacophore-based design, synthesis, and biological evaluation of new imidazo-, benzimidazo-, and indoloarylpiperazine derivatives” (J Med Chem, 2002) can be followed below.

Test [1] has as its target T1, 5-hydroxytryptamine receptor 1A (Rattus norvegicus, UniProt P19327).
T1 sequence (P19327 whole entry): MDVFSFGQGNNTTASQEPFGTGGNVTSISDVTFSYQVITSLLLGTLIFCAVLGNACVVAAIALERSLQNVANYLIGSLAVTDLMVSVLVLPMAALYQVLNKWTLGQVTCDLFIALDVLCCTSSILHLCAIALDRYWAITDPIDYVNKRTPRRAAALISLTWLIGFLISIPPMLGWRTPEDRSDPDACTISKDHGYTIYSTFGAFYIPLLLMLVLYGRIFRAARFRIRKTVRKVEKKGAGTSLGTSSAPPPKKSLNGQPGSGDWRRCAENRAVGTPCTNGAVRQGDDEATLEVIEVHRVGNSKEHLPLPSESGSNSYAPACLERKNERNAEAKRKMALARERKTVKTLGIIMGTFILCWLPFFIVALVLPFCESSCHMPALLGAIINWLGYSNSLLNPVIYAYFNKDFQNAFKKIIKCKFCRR
As to the kind of experiment: Binding affinity against 5-hydroxytryptamine 1A receptor by displacing [3H]8-OH-DPAT radioligand in rat cortex membrane. In kind it is cell membranes. The method in brief:
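Rat cortex membranes, pre-incubated 10 min at 37 °C to remove endogenous 5-HT, stored at –80 °C, then resuspended in 50 mM Tris-HCl pH 7.4 (0.2–0.3 mg protein). GF/C filtration, scintillation counting.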

Test [2] addresses T2, Adrenergic receptor alpha-1 (Rattus norvegicus, UniProt P15823+P23944+P43140).
T2 sequence (P15823 whole entry): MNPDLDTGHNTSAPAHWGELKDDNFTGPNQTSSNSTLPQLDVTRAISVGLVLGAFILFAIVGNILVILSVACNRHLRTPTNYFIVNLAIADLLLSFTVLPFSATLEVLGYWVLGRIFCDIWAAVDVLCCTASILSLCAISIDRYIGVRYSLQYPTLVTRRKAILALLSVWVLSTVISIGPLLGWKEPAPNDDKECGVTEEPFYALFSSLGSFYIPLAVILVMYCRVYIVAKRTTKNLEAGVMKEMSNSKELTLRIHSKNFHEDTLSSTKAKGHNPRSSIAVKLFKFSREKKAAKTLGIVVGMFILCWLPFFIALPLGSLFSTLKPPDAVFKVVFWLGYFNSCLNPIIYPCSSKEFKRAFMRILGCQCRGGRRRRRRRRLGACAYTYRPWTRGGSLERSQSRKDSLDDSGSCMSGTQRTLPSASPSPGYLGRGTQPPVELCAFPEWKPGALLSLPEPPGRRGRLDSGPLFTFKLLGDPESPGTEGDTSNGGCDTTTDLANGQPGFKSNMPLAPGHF
T2 sequence (P23944 whole entry): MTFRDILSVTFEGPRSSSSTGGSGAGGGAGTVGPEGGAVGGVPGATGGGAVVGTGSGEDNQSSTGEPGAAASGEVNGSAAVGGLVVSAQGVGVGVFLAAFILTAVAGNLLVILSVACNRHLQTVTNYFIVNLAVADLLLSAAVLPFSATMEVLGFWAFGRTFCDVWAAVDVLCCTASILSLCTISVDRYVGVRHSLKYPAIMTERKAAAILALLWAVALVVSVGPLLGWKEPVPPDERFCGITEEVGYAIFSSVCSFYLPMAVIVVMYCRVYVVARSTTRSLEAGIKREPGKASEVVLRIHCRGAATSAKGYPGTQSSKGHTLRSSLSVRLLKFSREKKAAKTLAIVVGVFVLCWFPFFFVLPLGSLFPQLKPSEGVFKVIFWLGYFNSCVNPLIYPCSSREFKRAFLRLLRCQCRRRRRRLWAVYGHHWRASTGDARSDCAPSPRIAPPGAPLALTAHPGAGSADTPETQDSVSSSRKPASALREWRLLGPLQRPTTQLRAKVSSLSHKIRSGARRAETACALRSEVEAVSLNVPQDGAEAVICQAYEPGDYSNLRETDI
T2 sequence (P43140 whole entry): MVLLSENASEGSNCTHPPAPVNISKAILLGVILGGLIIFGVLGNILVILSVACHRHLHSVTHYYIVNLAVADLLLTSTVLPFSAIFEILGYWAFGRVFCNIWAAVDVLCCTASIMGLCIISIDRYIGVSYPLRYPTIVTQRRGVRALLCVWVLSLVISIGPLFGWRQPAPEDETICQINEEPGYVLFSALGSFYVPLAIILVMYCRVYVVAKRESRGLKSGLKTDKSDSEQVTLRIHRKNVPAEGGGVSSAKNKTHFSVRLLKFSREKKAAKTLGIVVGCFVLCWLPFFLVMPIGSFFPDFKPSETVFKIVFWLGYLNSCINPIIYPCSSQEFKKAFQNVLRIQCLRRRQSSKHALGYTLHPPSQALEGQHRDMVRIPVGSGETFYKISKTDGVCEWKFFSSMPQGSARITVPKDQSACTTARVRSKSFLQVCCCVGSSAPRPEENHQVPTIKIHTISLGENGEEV
Put plainly: Intrinsic activity against Alpha-1 adrenergic receptor expressed as displacement of [3H]prazosin from rat cerebral cortex membrane in the absence of 1 nM GTP. The class given is tissue-based. The method in brief: (§1)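 [3H]prazosin competition on rat cerebral cortex membranes, run with and without GTP (1 nM in table footnote, 1 mM in text). The GTP shift is the ratio of the affinity constant with GTP to that without. Values are means ± SEM of three experiments.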
In general terms: Displacement assays read how much labelled ligand stays bound in the presence of the test substance.

Test [3] concerns the target T2, Adrenergic receptor alpha-1. Put plainly: Intrinsic activity against Alpha-1 adrenergic receptor expressed as displacement of [3H]prazosin from rat cerebral cortex membrane in the presence of 1 nM GTP. In kind it is tissue-based. In outline:
as §1

The target of test [4] is T3, Adrenergic receptor alpha-2 (Rattus norvegicus, UniProt P22086+P19328+P22909).
T3 sequence (P22086 whole entry): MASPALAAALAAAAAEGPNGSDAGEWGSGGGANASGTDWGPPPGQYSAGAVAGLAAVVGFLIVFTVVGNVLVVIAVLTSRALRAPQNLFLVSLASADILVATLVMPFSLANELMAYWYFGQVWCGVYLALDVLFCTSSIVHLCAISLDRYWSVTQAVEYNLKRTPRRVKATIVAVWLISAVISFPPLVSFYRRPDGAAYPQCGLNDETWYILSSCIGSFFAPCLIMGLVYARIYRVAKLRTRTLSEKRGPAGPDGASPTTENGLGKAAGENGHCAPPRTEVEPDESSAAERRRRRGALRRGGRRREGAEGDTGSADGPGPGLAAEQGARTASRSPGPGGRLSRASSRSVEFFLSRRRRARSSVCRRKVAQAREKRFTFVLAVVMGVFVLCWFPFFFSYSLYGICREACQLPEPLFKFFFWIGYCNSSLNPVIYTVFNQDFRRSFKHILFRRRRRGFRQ
T3 sequence (P19328 whole entry): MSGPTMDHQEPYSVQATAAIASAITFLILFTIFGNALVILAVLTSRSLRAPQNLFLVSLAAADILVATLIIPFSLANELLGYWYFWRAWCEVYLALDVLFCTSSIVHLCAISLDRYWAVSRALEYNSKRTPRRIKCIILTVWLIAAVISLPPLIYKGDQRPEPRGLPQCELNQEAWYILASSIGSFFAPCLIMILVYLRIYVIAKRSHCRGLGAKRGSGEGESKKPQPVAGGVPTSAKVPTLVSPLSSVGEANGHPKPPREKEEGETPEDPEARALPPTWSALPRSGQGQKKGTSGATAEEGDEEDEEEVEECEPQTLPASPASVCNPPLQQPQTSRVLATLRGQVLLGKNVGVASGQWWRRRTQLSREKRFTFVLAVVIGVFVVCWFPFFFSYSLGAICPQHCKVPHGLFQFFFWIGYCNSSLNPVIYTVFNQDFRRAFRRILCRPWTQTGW
T3 sequence (P22909 whole entry): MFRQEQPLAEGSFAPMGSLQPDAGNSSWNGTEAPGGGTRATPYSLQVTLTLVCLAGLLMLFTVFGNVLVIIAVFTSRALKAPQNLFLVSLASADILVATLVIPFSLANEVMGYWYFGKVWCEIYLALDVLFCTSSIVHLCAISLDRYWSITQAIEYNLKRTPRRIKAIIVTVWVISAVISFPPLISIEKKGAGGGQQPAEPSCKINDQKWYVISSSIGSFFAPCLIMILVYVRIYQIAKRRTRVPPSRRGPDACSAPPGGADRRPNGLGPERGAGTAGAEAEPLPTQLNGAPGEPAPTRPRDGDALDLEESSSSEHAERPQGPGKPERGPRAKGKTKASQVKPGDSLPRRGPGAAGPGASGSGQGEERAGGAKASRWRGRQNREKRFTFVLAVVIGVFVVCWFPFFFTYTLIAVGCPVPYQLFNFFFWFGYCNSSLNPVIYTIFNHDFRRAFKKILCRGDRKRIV
As to the kind of experiment: Binding affinity against Alpha-2 adrenergic receptor by displacing [3H]rauwolscine radioligand in rat cortex membrane. The class given is cell membranes, Brain.

Test [5] addresses T2, Adrenergic receptor alpha-1. Put plainly: Binding affinity against Alpha-1 adrenergic receptor by displacing [3H]prazosin radioligand in rat cortex membrane. The class given is cell membranes, Brain.
Test [6] has the same target. Put plainly: Intrinsic activity for displacement of [3H]prazosin from Alpha-1 adrenergic receptor of rat cerebral cortex membrane in the absence of 1 nM GTP. The class given is tissue-based. In outline:
as §1

The target is the same in test [7]. As to the kind of experiment: Intrinsic activity for displacement of [3H]prazosin from Alpha-1 adrenergic receptor of rat cerebral cortex membrane in the presence of 1 nM GTP. In kind it is tissue-based. In outline: as §1
For test [8] the target is unchanged. Put plainly: Intrinsic activity for displacement of [3H]- prazosin from Alpha-1 adrenergic receptor of rat cerebral cortex membrane in the absence of 1 nM GTP. In kind it is tissue-based.
Test [9] has the same target. Put plainly: Intrinsic activity for displacement of [3H]- prazosin from Alpha-1 adrenergic receptor of rat cerebral cortex membrane in the presence of 1 nM GTP. The class given is tissue-based.

For orientation: Ki means a measure of affinity in units of concentration, obtained from inhibition or displacement.

Consider `COc1ccccc1N1CCN(CCCCn2nc(-n3ccc4ccccc43)ccc2=O)CC1`, for which the inhibition constant Ki was 0.253 µM in test [1], 0.001 µM in test [2], 0.0016 µM in test [3] and 0.02 µM in test [4].
In the case of `COc1ccccc1N1CCN(CCCCCCCn2nc(-n3ccc4ccccc43)ccc2=O)CC1`, the inhibition constant (Ki) amounted to 0.181 µM in test [1], 0.306 µM in test [4] and 0.0011 µM in [5].
In the case of `COc1ccccc1N1CCN(CCCCn2nc(-n3cnc4ccccc43)ccc2=O)CC1`, the inhibitory constant (Ki) stood at 0.315 µM in [1], 0.0012 µM in [6] and 0.00097 µM in test [7].
Turning to `O=c1ccc(-n2ccnc2)nn1CCCCCCCN1CCN(c2ccccc2Cl)CC1`, the Ki in test [1] stood at 0.123 µM; in test [8], 0.0049 µM; in test [9], 0.00833 µM; in [4], 0.0245 µM; in test [5], 0.0046 µM.
